{"data": "Published values gathered from unrelated publications", "target": "Tyrosine-protein kinase ITK/TSK (ITK, Homo sapiens, UniProt Q08881)", "Residues used in one study (Q08881 1-620)": "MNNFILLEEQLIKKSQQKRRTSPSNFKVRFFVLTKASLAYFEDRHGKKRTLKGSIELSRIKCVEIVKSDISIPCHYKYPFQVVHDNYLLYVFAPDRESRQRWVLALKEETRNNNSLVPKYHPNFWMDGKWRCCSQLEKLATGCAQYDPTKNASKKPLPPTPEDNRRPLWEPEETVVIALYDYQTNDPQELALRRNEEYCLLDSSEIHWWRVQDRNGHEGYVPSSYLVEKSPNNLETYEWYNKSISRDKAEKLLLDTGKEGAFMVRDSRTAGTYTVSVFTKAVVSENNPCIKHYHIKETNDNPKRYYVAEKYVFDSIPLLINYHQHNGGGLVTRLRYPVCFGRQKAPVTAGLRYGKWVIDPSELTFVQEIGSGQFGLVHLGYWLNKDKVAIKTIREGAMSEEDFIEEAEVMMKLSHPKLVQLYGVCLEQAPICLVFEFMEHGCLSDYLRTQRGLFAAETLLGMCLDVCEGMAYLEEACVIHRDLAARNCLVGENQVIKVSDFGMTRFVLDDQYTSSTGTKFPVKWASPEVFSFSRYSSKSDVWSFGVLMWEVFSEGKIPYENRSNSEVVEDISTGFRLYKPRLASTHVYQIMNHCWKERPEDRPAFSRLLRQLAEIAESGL", "note": "Lines come from different studies, so protocols differ."}
{"Structure (SMILES)": "CC(=O)N1CCC(c2ccc(C(=O)NC(=N)N)cc2C(F)(F)F)CC1", "test": "cell-free assay, competition with immobilised ligand", "setting": "1 µM", "quantity": "remaining binding", "result": "100%"}
{"Structure (SMILES)": "Nc1ncnc2occ(-c3ccc(NC(=O)Nc4cc(C(F)(F)F)ccc4F)cc3)c12", "test": "cell-free assay", "setting": "20 µM", "quantity": "remaining signal", "result": "12%"}
{"Structure (SMILES)": "CN(C)C1CCN(CC#Cc2nn(C3CCCC3)c3nc(NCc4ccccc4)ncc23)C1 (stereo not drawn)", "test": "enzyme activity, inhibitor, FRET", "setting": "0.1 µM", "quantity": "inhibition", "result": "1%"}
{"Structure (SMILES)": "Cc1nc(C2CCN(C(=O)c3ccc(OC(F)(F)F)cc3N)CC2)c2ncc(N3CCN(C)CC3)cc2n1", "test": "cell-free assay, competition with immobilised ligand", "setting": "1 µM", "quantity": "remaining binding", "result": "89%"}
{"Structure (SMILES)": "CNC(=O)c1cc(Oc2ccc(NC(=O)Nc3ccc(Cl)c(C(F)(F)F)c3)cc2)ccn1", "test": "enzyme activity, inhibitor", "setting": "10 µM", "quantity": "inhibition", "result": "32%"}
{"Structure (SMILES)": "O=S(=O)(NC1CCC(c2cc(F)ccc2F)(S(=O)(=O)c2ccc(Cl)cc2)CC1)C(F)(F)F (stereo not drawn)", "test": "cell-free assay, competition with immobilised ligand", "setting": "1 µM", "quantity": "remaining binding", "result": "97%"}
{"Structure (SMILES)": "Cc1ccc(C(=O)Nc2ccc(CN3CCN(C)CC3)c(C(F)(F)F)c2)cc1C#Cc1cnc2cccnn12", "test": "enzyme activity", "setting": "23.5 nM", "quantity": "remaining activity", "result": "82%"}
{"Structure (SMILES)": "CC1=C(C#N)[C@@H](c2ccc3[nH]nc(C)c3c2)C(C#N)=C(c2ccc(Cl)cc2)N1", "test": "cell-free assay, competition with immobilised ligand", "setting": "1 µM", "quantity": "remaining binding", "result": "97.2%"}
{"Structure (SMILES)": "COc1cc(Cl)c(C(=O)N[C@@H](CN[C@H]2CC[C@@H](N)CC2)Cc2ccc(C#N)cc2)cc1-c1ccc(CN[C@H](C)c2ccc(C)cc2)o1", "test": "enzyme activity, inhibitor", "setting": "1 µM", "quantity": "remaining activity", "result": "104%"}
{"Structure (SMILES)": "Cc1ccc(C(=O)NCc2ccsc2)cc1C#Cc1cn(C(C)C)c2ncnc(N)c12", "test": "enzyme activity, inhibitor", "setting": "1 µM", "quantity": "activity vs control", "result": "97%"}
{"Structure (SMILES)": "CCc1ccccc1C(=O)Nc1n[nH]c2c(C)c(F)c(C3C(C#N)=C(C)N(C)C(C)=C3C#N)cc12", "test": "cell-free assay, competition with immobilised ligand", "setting": "1 µM", "quantity": "remaining binding", "result": "86%"}
{"Structure (SMILES)": "O=C(Nc1cnn(-c2csc(C(=O)NC3COC3)c2)c1)Nc1c(F)cccc1Cl", "test": "enzyme activity, inhibitor", "setting": "5 µM", "quantity": "remaining activity", "result": "92.8%"}
{"Structure (SMILES)": "CO[C@@H](C)c1c(Nc2ccc([C@H](N(C)C(=O)C3CCS(=O)(=O)CC3)C(F)(F)F)cc2)cnc2cc(Cl)nn12", "test": "cell-free assay, competition with immobilised ligand", "setting": "1 µM", "quantity": "remaining binding", "result": "88%"}
{"Structure (SMILES)": "CCN(CC)CCNC(=O)c1c(C)[nH]c(/C=C2\\C(=O)Nc3ccc(Cl)cc32)c1C", "test": "enzyme activity, inhibitor", "setting": "0.5 µM", "quantity": "remaining activity", "result": "30%"}
{"Structure (SMILES)": "CC(C)(C)c1nc(-c2cccc(NS(=O)(=O)c3c(F)cccc3F)c2F)c(-c2ccnc(N)n2)s1", "test": "enzyme activity, inhibitor, radiometric", "setting": "1 µM", "quantity": "remaining activity", "result": "109%"}
{"Structure (SMILES)": "COc1cc2ncnc(Nc3ccc(Oc4ccccc4)cc3C)c2cc1OC", "test": "enzyme activity, inhibitor", "setting": "1 µM", "quantity": "inhibition", "result": "3%"}
{"Structure (SMILES)": "CC(C)CC(=O)N1CCc2nc(-c3ccc(Br)cc3)nc(N(C)Cc3ccccc3)c2C1", "test": "cell-free assay, competition with immobilised ligand", "setting": "0.1 µM", "quantity": "remaining binding", "result": "100%"}
{"Structure (SMILES)": "O=c1c2ccccc2[nH]c(=S)n1CCN1CCC(=C(c2ccc(F)cc2)c2ccc(F)cc2)CC1", "test": "enzyme activity, inhibitor", "setting": "0.5 µM", "quantity": "remaining activity", "result": "97.1%"}
{"Structure (SMILES)": "COc1cc2nccc(Oc3ccc(NC(=O)c4c5n(n(-c6ccc(F)cc6)c4=O)CCCC5)cc3)c2cc1OC", "test": "enzyme activity, inhibitor", "setting": "0.1 µM", "quantity": "inhibition", "result": "9%"}
{"Structure (SMILES)": "c1cnn2ncc(-c3ccnc(N4CCC45COC5)n3)c2c1", "test": "binding", "setting": "1 µM", "quantity": "remaining binding", "result": "100%"}
{"Structure (SMILES)": "COc1ccc(C(=O)Nc2sc3c(c2C(N)=O)CCCC3)cc1OC", "test": "enzyme activity, inhibitor", "setting": "0.5 µM", "quantity": "remaining activity", "result": "99.6%"}
{"Structure (SMILES)": "CCN(CC)CCNC(=O)c1c(C)[nH]c(/C=C2\\C(=O)Nc3ccc(F)cc32)c1C", "test": "enzyme activity, inhibitor", "setting": "10 µM", "quantity": "inhibition", "result": "93%"}
{"Structure (SMILES)": "CC(C)(O)[C@H]1CC[C@H](Nc2ccc3ncc(-c4cccc(C(F)(F)F)c4)n3n2)CC1", "test": "enzyme activity, inhibitor", "setting": "1 µM", "quantity": "remaining activity", "result": "88.8%"}
{"Structure (SMILES)": "Cc1ccc(Nc2nccc(N(C)c3ccc4c(C)n(C)nc4c3)n2)cc1S(N)(=O)=O", "test": "cell-free assay", "setting": "0.5 µM", "quantity": "remaining signal", "result": "115%"}
{"Structure (SMILES)": "C[C@@H]1CN(c2cc(-c3n[nH]c4ccc(OC5(C)CC5)cc34)ncn2)C[C@H](C)O1", "test": "cell-free assay, competition with immobilised ligand", "setting": "0.1 µM", "quantity": "remaining binding", "result": "87%"}
{"Structure (SMILES)": "c1nc2c(Nc3ccc4c(c3)OCCO4)nc(Nc3ccc4c(c3)OCCO4)nc2[nH]1", "test": "enzyme activity, inhibitor", "setting": "10 µM", "quantity": "activity vs control", "result": "5.1%"}
{"Structure (SMILES)": "O=c1cc(-c2cccc3c2Sc2ccccc2S3)oc(N2CCOCC2)c1", "test": "enzyme activity, inhibitor", "setting": "0.5 µM", "quantity": "remaining activity", "result": "96.6%"}
